Source: ChEMBL document CHEMBL1124777, “Specific bradycardic agents. 1. Chemistry, pharmacology, and structure-activity relationships of substituted benzazepinones, a-new class of compounds exerting antiischemic properties” (1990)
Values after ≈ are worked out from the molar mass of the structure shown.

How the values were obtained:
Rattus norvegicus = assay: Bradycardic activity measured as a percentage decrease of heart rate after 5 mg/kg intravenous administration in anesthetized rats; type: functional
Summary of the method: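 Male Chbb:THOM rats (200–250 g) were anesthetized with pentobarbital sodium 50 mg/kg ip, with tracheal cannulation and artificial respiration. Heart rate was recorded continuously by an ECG-triggered beat-to-beat tachograph. Dose was 5 mg/kg iv via the jugular vein. Rate was read at 2, 5 and 20 min, and the reduction taken at 5 min.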

Felis catus [1] = assay: Evaluated in vivo for bradycardic activity in anesthetized cat as a measure of % decrease of heart rate after 1 mg/Kg intravenous administration of the compound.; type: functional
Oryctolagus cuniculus = organism: Oryctolagus cuniculus; assay: Evaluated in vitro for the effect on K+ induced aortic contraction in isolated aortic strips of rabbit; type: functional; conditions: Aorta
[2] = Ratio between the EC30 values of atrial contractility and atrial rate; type: functional, Cardiac atrium
Summary of the method: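 Isolated guinea pig atria (300–500 g, either sex) in modified Tyrode's gassed with 98% O2/2% CO2, resting tension 1 g, isometric recording. Rate measured in spontaneously beating atria at 37 °C after ≥30 min equilibration. Contractility (g) measured in left atria paced at 2.5 Hz (3 ms pulses, 1.5× threshold), 30 °C, 20 min equilibration. EC30 is the concentration lowering the predrug value by 30%.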

Felis catus [3] = assay: Evaluated in vivo for bradycardic activity in anesthetized cat as a measure of percent decrease of heart rate after 1 mg/kg intravenous administration; type: functional
Cavia porcellus [4] = organism: Cavia porcellus; assay: Evaluated in vitro for the effect on spontaneous rate in isolated guinea pig atria; type: functional
Summary of the method: (§1)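 Spontaneously beating guinea pig atria (either sex, 300–500 g) were held in modified Tyrode's solution gassed with 98% O₂/2% CO₂, at 1 g resting tension and 37 °C. Equilibration lasted at least 30 min, until rate varied by no more than 5 beats/min. Recording was isometric. EC₃₀ is the concentration lowering predrug rate by 30%, given with 95% confidence limits.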

Cavia porcellus [5] = organism: Cavia porcellus; assay: Evaluated in vitro for its effect on atrial contractility in electrically stimulated isolated guinea pig left atria; conditions: Cardiac atrium
[6] = Ratio between the EC30 values of aortic contracture and atrial rate; type: functional, Cardiac atrium
Summary of the method: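 Guinea pig atria (300–500 g, either sex) in modified Tyrode's gassed with 98% O2/2% CO2, resting tension 1 g. Rate measured in spontaneously beating atria at 37 °C after at least 30 min equilibration. Rabbit aortic strips contracted with 40 mM KCl plus 1.8 mM CaCl2 to a plateau. EC30 is the concentration relaxing the contracture, or lowering the predrug rate, by 30%.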

Cavia porcellus [7] = organism: Cavia porcellus; assay: Evaluated in vitro for the effect on spontaneous atrial rate in isolated guinea pig atria; type: functional; conditions: Cardiac atrium; summary of the method: as §1

SMILES	Decrease (Rattus norvegicus) [%]	further results
COc1ccc(SCCCN(C)CCCN2CCc3cc(OC)c(OC)cc3CC2=O)cc1OC.Cl	-47	
COc1ccc(CCN(C)CCCN2CCCc3cc(OC)c(OC)cc3C2=O)cc1OC		Decrease (Felis catus [1]): -8%
COc1ccc(CCN(C)CCCN2CCc3cc4c(cc3CC2=O)OCO4)cc1OC.Cl	-42	
COc1ccc(CN(C)CCCN2CCc3cc(OC)c(OC)cc3CC2=O)cc1OC	-26	
COc1ccc(CCN(CCCN2CCc3cc(OC)c(OC)cc3CC2=O)C(C)=O)cc1OC	-3	
COc1cc2c(cc1OC)CC(=O)N(CCCN(C)CCc1ccc(OCc3ccccc3)cc1)CC2	-27	
COc1ccc(OCCCN(C)CCCN2CCc3cc(OC)c(OC)cc3CC2=O)cc1OC.Cl	-63	
C=CCN(CCCN1CCc2cc(OC)c(OC)cc2CC1=O)CCc1ccc(OC)c(OC)c1.Cl	-65	
COc1cc2c(cc1OC)CC(=O)N(CCCN(C)CCc1ccc(O)cc1)CC2.Cl	-33	
COc1ccc(CCN(C)CCCN2Cc3cc(OC)c(OC)cc3C2=O)cc1OC.Cl		EC30 (Oryctolagus cuniculus): 21.3 µg/mL; Ratio [2]: 154; Decrease (Felis catus [3]): -16%; EC30 (Cavia porcellus [4]): 0.608 µg/mL; EC30 (Cavia porcellus [5]): 93.6 µg/mL; Ratio [6]: 35
COc1cc2c(cc1OC)CC(=O)N(CCCN(C)CCc1ccc(N(C)C)cc1)CC2.Cl.Cl	-60	
CCCCOc1ccc(CCN(C)CCCN2CCc3cc(OC)c(OC)cc3CC2=O)cc1	-55	
COc1ccc(CCN(C)CCCCN2CCc3cc(OC)c(OC)cc3CC2=O)cc1OC.Cl	-33	
COc1cc2c(cc1OC)CC(=O)N(CCCN(C)CCc1ccc(Cl)c(Cl)c1)CC2.Cl.Cl	-47	
COc1ccc(CCN(C)CCCN2CCc3c(C)c(C)c(C)c(C)c3CC2=O)cc1OC.Cl	-41	
COC(=O)C1=C(C)NC(C)=C(C(=O)OC)C1c1ccccc1[N+](=O)[O-] [NIFEDIPINE]		EC30 (Oryctolagus cuniculus): 0.00397 µg/mL (≈ 0.0115 µM); Ratio [2]: 0.135; EC30 (Cavia porcellus [7]): 0.11 µg/mL (≈ 0.318 µM); EC30 (Cavia porcellus [5]): 0.0149 µg/mL (≈ 0.043 µM); Ratio [6]: 0.036
COc1ccc(CCN(C)CC(C)CN2CCc3cc(OC)c(OC)cc3CC2=O)cc1OC.Cl (stereo not drawn)	-43	
COc1ccc(CCN(C)CCCN2CCc3cc(O)c(O)cc3CC2=O)cc1OC	-30	
COc1ccc(OCCN(C)CCCN2CCc3cc(OC)c(OC)cc3CC2=O)cc1OC.Cl	-59	
COc1ccc(CCN(C)CCC[C@@](C#N)(c2ccc(OC)c(OC)c2)C(C)C)cc1OC [(S)-VERAPAMIL]		EC30 (Oryctolagus cuniculus): 0.0284 µg/mL (≈ 0.0625 µM); Ratio [2]: 0.88; EC30 (Cavia porcellus [7]): 0.0694 µg/mL (≈ 0.153 µM); EC30 (Cavia porcellus [5]): 0.0611 µg/mL (≈ 0.134 µM); Ratio [6]: 0.409

SMILES	Decrease (Rattus norvegicus) [%]	further results
CCOC(=O)N(CCCN1CCc2cc(OC)c(OC)cc2CC1=O)CCc1ccc(OC)c(OC)c1	-8	
COc1ccc(CCN(C)CCCN2CCc3cc(C)c(C)cc3CC2=O)cc1OC.Cl.Cl	-49	
COc1cc2c(cc1OC)CC(=O)N(CCCN(C)CCc1ccccc1)CC2.Cl.Cl	-52	
COc1ccc2c(c1)CC(=O)N(CCCN(C)CCc1ccc(OC)c(OC)c1)CC2.Cl.Cl	-44	
COc1cc2c(cc1OC)CC(=O)N(CCCN(C)CCc1ccc(N)cc1)CC2	-30	
COc1ccc(CCN(C)CCCN2CCc3c(OC)ccc(OC)c3CC2=O)cc1OC.Cl	-21	
COc1ccc(CCS(=O)(=O)CCCN2CCc3cc(OC)c(OC)cc3CC2=O)cc1OC	-1	
COc1cc2c(cc1OC)CC(=O)N(CCCN(C)CCc1ccc(C(C)(C)C)cc1)CC2.Cl.Cl	-58	
COc1ccc([C@@H]2Sc3ccccc3N(CCN(C)C)C(=O)[C@@H]2OC(C)=O)cc1 [DILTIAZEM]		EC30 (Oryctolagus cuniculus): 0.0741 µg/mL (≈ 0.179 µM); Ratio [2]: 19.5; EC30 (Cavia porcellus [7]): 0.14 µg/mL (≈ 0.338 µM); EC30 (Cavia porcellus [5]): 2.73 µg/mL (≈ 6.59 µM); Ratio [6]: 0.53
COc1cc2c(cc1OC)CC(=O)N(CCCN(C)CCc1ccc(OS(C)(=O)=O)cc1)CC2.Cl	-46	
COc1cc2c(cc1O)CC(=O)N(CCCN(C)CCc1ccc(OC)c(OC)c1)CC2	-29	
COc1ccc(CCN(CCCN2CCc3cc(OC)c(OC)cc3CC2=O)CCc2ccc(OC)c(OC)c2)cc1OC	-28	
COc1ccc(NCCCN(C)CCCN2CCc3cc(OC)c(OC)cc3CC2=O)cc1OC	-51	
COc1cc2c(cc1OC)CC(=O)N(CCCN(C)CCc1c(Cl)cccc1Cl)CC2.Cl.Cl.Cl.Cl	-13	
COc1ccc(CCSCCCN2CCc3cc(OC)c(OC)cc3CC2=O)cc1OC	1	
COc1ccc(CCNCCCN2CCc3cc(OC)c(OC)cc3CC2=O)cc1OC.Cl	-66	
CCCN(CCCN1CCc2cc(OC)c(OC)cc2CC1=O)CCc1ccc(OC)c(OC)c1.Cl	-56	
COc1ccc(CCCCN(C)CCCN2CCc3cc(OC)c(OC)cc3CC2=O)cc1OC.Cl	-46	
COc1ccc(CCN(C)CC(O)CN2CCc3cc(OC)c(OC)cc3CC2=O)cc1OC (stereo not drawn)	-28	
COc1ccc(CCN(C)CCCN2CCc3cc(OC)c(OC)cc3CC2=O)cc1.Cl	-42	

SMILES	Decrease (Rattus norvegicus) [%]	further results
COc1ccc(CC[N+](C)(C)CCCN2CCc3cc(OC)c(OC)cc3CC2=O)cc1OC.[I-]	-9	
COc1ccc(CCN(C)CCCN2CCc3cc4c(cc3CC2=O)OCCO4)cc1OC.Cl	-49	
COc1ccc(CCN(C)CCCN2CCc3ccc(OC)c(OC)c3CC2=O)cc1OC.Cl	-34	
COc1ccc(CCN(C)CCCN2CCc3cc(OC)c(OC)cc3CC2=O)cc1OC.Cl [ZATEBRADINE HYDROCHLORIDE]	-56	EC30 (Oryctolagus cuniculus): 15 µg/mL; Ratio [2]: 3600; EC30 (Cavia porcellus [7]): 0.03 µg/mL; EC30 (Cavia porcellus [5]): 108 µg/mL; Ratio [6]: 500; Decrease (Felis catus [1]): -56%
COc1cc(OC)c(CCN(C)CCCN2CCc3cc(OC)c(OC)cc3CC2=O)c(OC)c1.Cl	-25	
COc1ccc(CCN(C)CCCN2CCc3ccccc3CC2=O)cc1OC.Cl	-35	
COc1ccc(SCCN(C)CCCN2CCc3cc(OC)c(OC)cc3CC2=O)cc1OC.Cl	-44	
COc1cc2c(cc1O)CCN(CCCN(C)CCc1ccc(OC)c(OC)c1)C(=O)C2.Cl	-47	
COc1cc2c(cc1OC)CC(=O)N(CCCN(C)CCc1ccc(Cl)cc1)CC2.Cl	-55	
COc1ccc(OCCCCN(C)CCCN2CCc3cc(OC)c(OC)cc3CC2=O)cc1OC.Cl	-37	
COc1ccc(CCN(C)CCCN2CCc3cc(OC)c(OC)cc3C2=O)cc1OC.Cl		Decrease (Felis catus [1]): -29%
COc1cc2c(cc1OC)CC(=O)N(CCCN(C)CCc1cc(OC)c(OC)c(OC)c1)CC2.Cl	-21	
COc1ccc(CCCCCN(C)CCCN2CCc3cc(OC)c(OC)cc3CC2=O)cc1OC.Cl	-36	
COc1ccc(CC[S+]([O-])CCCN2CCc3cc(OC)c(OC)cc3CC2=O)cc1OC (stereo not drawn)	-4	
COc1ccc(CCCN(C)CCCN2CCc3cc(OC)c(OC)cc3CC2=O)cc1OC.Cl	-55	
COc1ccc(N(C)CCCN2CCc3cc(OC)c(OC)cc3CC2=O)cc1OC	-17	
COc1cc2c(cc1OC)CC(=O)N(CCCN(C)CCc1ccc([N+](=O)[O-])cc1)CC2.Cl	-41	
COc1ccc(NCCN(C)CCCN2CCc3cc(OC)c(OC)cc3CC2=O)cc1OC	-39	
COc1ccc2c(c1)CCN(CCCN(C)CCc1ccc(OC)c(OC)c1)C(=O)C2.Cl	-31	
COc1ccc(CCN(C)CCN2CCc3cc(OC)c(OC)cc3CC2=O)cc1OC.Cl	-13	
